In brackets after ≈: the same amount, converted by molar mass.
Experiments:
Format in all cases: cell-based
[1] = test system: Cryptococcus neoformans (ATCC 9011); test: MIC, broth microdilution; conditions: ATCC9011, read-out: Minimum inhibitory concentration (MIC), CN
How it was run: (§1)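 Antifungal MICs by CLSI broth microdilution in Sabouraud liquid medium. Test compounds and standard drugs are serially diluted two-fold from 512 to 0.25. The fungal broth culture is grown 24 h at 35 °C to a 0.5 McFarland turbidity, then adjusted with sterile solution to the final inoculum.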

[2] = test system: Streptococcus pneumonia (ATCC 49619); test: Agar disk diffusion, inhibition zone; conditions: 100 µg/8 mm disc, triplicate, mean ± SD
[3] = test system: Pseudomonas aeruginosa (MCCB 0035); test: Agar disk diffusion, inhibition zone; conditions: 100 µg/8 mm disc, triplicate, mean ± SD
[4] = test system: Salmonella typhimurium (NCIM-2501); test: Agar disk diffusion, inhibition zone; conditions: 100 µg/8 mm disc, triplicate, mean ± SD
[5] = test system: Aspergillus fumigatus (NCIM 2081); test: MIC, broth microdilution; conditions: NCIM2081, read-out: Minimum inhibitory concentration (MIC), AF
How it was run: as §1

[6] = test system: Pseudomonas aeruginosa (MCCB 0035); test: MIC, broth microdilution; conditions: read-out: Minimum inhibitory concentration (MIC), PA
How it was run: (§2)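 Broth microdilution per CLSI in Mueller-Hinton broth, using two-fold serial dilutions of test compound and reference drugs from 512 to 0.25. Bacterial broth cultures were grown 2-6 h to 0.5 McFarland turbidity, then diluted with sterile solution to the final inoculum. MIC is reported in µg/mL.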

[7] = test system: Bacillus cereus (NCIM-2458); test: MIC, broth microdilution; conditions: NCIM2458, read-out: Minimum inhibitory concentration (MIC), BC
How it was run: as §2

[8] = test system: Escherichia coli (ATCC 8739); test: Agar disk diffusion, inhibition zone; conditions: 100 µg/8 mm disc, triplicate, mean ± SD
How it was run: (§3)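 Agar disk diffusion on Mueller-Hinton agar plates seeded with a standard bacterial suspension. Test compound stock in DMSO, diluted with distilled water; 8 mm sterile filter-paper discs soaked in the solution. Ampicillin was the reference. Plates incubated at 35 °C for 24 h, in triplicate. Read-out is the average inhibition-zone diameter (mm) around each disc.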

[9] = test system: Bacillus cereus (NCIM-2458); test: Agar disk diffusion, inhibition zone; conditions: 100 µg/8 mm disc, triplicate, mean ± SD
[10] = test system: Aspergillus niger (NCIM 2191); test: Agar disk diffusion, inhibition zone; conditions: 100 µg/8 mm disc, triplicate, mean ± SD
How it was run: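 For the fungal strain, discs soaked in test compound solution (DMSO stock diluted with distilled water) sat on seeded Mueller-Hinton agar. Clotrimazole was the reference. Incubation ran 48 h at 35 °C, in triplicate. Zone of growth inhibition recorded in mm as the mean diameter around each disc.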

[11] = test system: Aspergillus fumigatus (NCIM 2081); test: Agar disk diffusion, inhibition zone; conditions: 100 µg/8 mm disc, triplicate, mean ± SD
[12] = test system: Candida albicans (NCIM 2087); test: MIC, broth microdilution; conditions: NCIM2087, read-out: Minimum inhibitory concentration (MIC), CA
How it was run: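 CLSI broth microdilution in Sabouraud liquid medium, with test compound two-fold serially diluted from 512 to 0.25. Fungal broth culture grown 24 h at 35 °C to 0.5 McFarland turbidity, then adjusted with sterile solution to a final […] inoculum. MIC expressed in µg/mL.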

[13] = test system: Staphylococcus aureus (ATCC 29213); test: MIC, broth microdilution; conditions: ATCC29213, read-out: Minimum inhibitory concentration (MIC), SA
How it was run: (§4)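 Antibacterial MICs by CLSI broth microdilution in Mueller-Hinton broth. Test compounds and standard drugs are serially diluted two-fold from 512 to 0.25. The bacterial broth culture is grown 2-6 h to a 0.5 McFarland turbidity, then adjusted with sterile solution to the final inoculum.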

[14] = test system: Staphylococcus aureus (ATCC 29213); test: Agar disk diffusion, inhibition zone; conditions: 100 µg/8 mm disc, triplicate, mean ± SD
How it was run: as §3

[15] = test system: Lactobacillus casei (NCIM-2651); test: Agar disk diffusion, inhibition zone; conditions: 100 µg/8 mm disc, triplicate, mean ± SD
[16] = test system: Candida albicans (NCIM 2087); test: Agar disk diffusion, inhibition zone; conditions: 100 µg/8 mm disc, triplicate, mean ± SD
[17] = test system: Escherichia coli (ATCC 8739); test: MIC, broth microdilution; conditions: ATCC8739, read-out: Minimum inhibitory concentration (MIC), EC
How it was run: as §2

[18] = test system: Klebsiella aerogenes (NCIM-2098); test: Agar disk diffusion, inhibition zone; conditions: 100 µg/8 mm disc, triplicate, mean ± SD
[19] = test system: Cryptococcus neoformans (ATCC 9011); test: Agar disk diffusion, inhibition zone; conditions: 100 µg/8 mm disc, triplicate, mean ± SD
[20] = test system: Klebsiella aerogenes (NCIM-2098); test: MIC, broth microdilution; conditions: NCIM2098, read-out: Minimum inhibitory concentration (MIC), KA
How it was run: as §4

[21] = test system: Aspergillus niger (NCIM 2191); test: MIC, broth microdilution; conditions: NCIM2191, read-out: Minimum inhibitory concentration (MIC), AN
How it was run: as §1

| MIC [1] [µg/mL] | MIC [5] [µg/mL] | MIC [6] [µg/mL] | MIC [7] [µg/mL] | MIC [12] [µg/mL] | MIC [13] [µg/mL] | MIC [17] [µg/mL] | MIC [20] [µg/mL] | Structure (SMILES) | Diameter of growth inhibition zone, SP [2] [mm] | Diameter of growth inhibition zone, PA [3] [mm] | Diameter of growth inhibition zone, ST [4] [mm] | Diameter of growth inhibition zone, EC [8] [mm] | Diameter of growth inhibition zone, BC [9] [mm] | Diameter of growth inhibition zone, AN [10] [mm] | Diameter of growth inhibition zone, AF [11] [mm] | Diameter of growth inhibition zone, SA [14] [mm] | Diameter of growth inhibition zone, LC [15] [mm] | Diameter of growth inhibition zone, CA [16] [mm] | Diameter of growth inhibition zone, KA [18] [mm] | Diameter of growth inhibition zone, CN [19] [mm] | other results |
| --- | --- | --- | --- | --- | --- | --- | --- | --- | --- | --- | --- | --- | --- | --- | --- | --- | --- | --- | --- | --- | --- |
| 128 (≈ 310 µM) | 64 (≈ 155 µM) | 32 (≈ 77.6 µM) | 64 (≈ 155 µM) | 32 (≈ 77.6 µM) | 32 (≈ 77.6 µM) | 16 (≈ 38.8 µM) | 64 (≈ 155 µM) | Cc1ccc(S(=O)(=O)N2C(=O)CSC2c2ccccc2Br)cc1 (stereo not drawn) [5b, 2-(2-Bromophenyl)-3-[(4-methylphenyl)sulfonyl]-1,3-thiazolidin-4-one] | 08 ± 0.7 | 15 ± 0.93 | 12 ± 0.7 | 14 ± 0.56 | 10 ± 0.34 | 10.8 ± 0.51 | 10 ± 0.9 | 16 ± 1.1 | 10 ± 0.6 | 11.6 ± 0.65 | 10 ± 0.5 | 7.2 ± 0.3 | MIC [21]: 64 µg/mL (≈ 155 µM) |
| 32 (≈ 77.6 µM) | 16 (≈ 38.8 µM) | 4 (≈ 9.7 µM) | 32 (≈ 77.6 µM) | 16 (≈ 38.8 µM) | 16 (≈ 38.8 µM) | 4 (≈ 9.7 µM) | 8 (≈ 19.4 µM) | Cc1ccc(S(=O)(=O)N2C(=O)CSC2c2ccc(Br)cc2)cc1 (stereo not drawn) [5d, 2-(4-Bromophenyl)-3-[(4-methylphenyl)sulfonyl]-1,3-thiazolidin-4-one] | 10 ± 1.6 | 20 ± 1.1 | 14 ± 0.6 | 20 ± 0.9 | 12 ± 0.4 | 11.8 ± 0.66 | 9.8 ± 0.5 | 21 ± 2.3 | 18 ± 0.44 | 12.9 ± 0.5 | 18 ± 0.3 | 17 ± 1.0 | MIC [21]: 32 µg/mL (≈ 77.6 µM) |
| 32 (≈ 87 µM) | 64 (≈ 174 µM) | 16 (≈ 43.5 µM) | 32 (≈ 87 µM) | 16 (≈ 43.5 µM) | 32 (≈ 87 µM) | 8 (≈ 21.7 µM) | 8 (≈ 21.7 µM) | Cc1ccc(S(=O)(=O)N2C(=O)CSC2c2cccc(Cl)c2)cc1 (stereo not drawn) [5f, 2-(3-Chlorophenyl)-3-[(4-methylphenyl)sulfonyl]-1,3-thiazolidin-4-one] | 18 ± 0.7 | 18 ± 0.56 | 14 ± 0.2 | 18 ± 0.23 | 12 ± 2.2 | 11.2 ± 0.6 | 11.8 ± 1.5 | 20 ± 1.2 | 14 ± 0.6 | 12 ± 0.35 | 18 ± 0.23 | 10 ± 0.7 | MIC [21]: 16 µg/mL (≈ 43.5 µM) |
| 16 (≈ 45.5 µM) | 8 (≈ 22.8 µM) | 32 (≈ 91.1 µM) | 16 (≈ 45.5 µM) | 16 (≈ 45.5 µM) | 16 (≈ 45.5 µM) | 16 (≈ 45.5 µM) | 32 (≈ 91.1 µM) | Cc1ccc(S(=O)(=O)N2C(=O)CSC2c2cccc(F)c2)cc1 (stereo not drawn) [5i, 2-(3-Fluorophenyl)-3-[(4-methylphenyl)sulfonyl]-1,3-thiazolidin-4-one] | 12 ± 0.4 | 18 ± 0.23 | 10 ± 0.76 | 22.8 ± 0.63 | 14 ± 0.9 | 11 ± 0.9 | 15 ± 0.6 | 17 ± 0.53 | 18 ± 1.62 | 15 ± 0.32 | 12 ± 0.4 | 14 ± 1.3 | MIC [21]: 32 µg/mL (≈ 91.1 µM) |
| 128 (≈ 366 µM) | 64 (≈ 183 µM) | 32 (≈ 91.6 µM) | 128 (≈ 366 µM) | 16 (≈ 45.8 µM) | 64 (≈ 183 µM) | 16 (≈ 45.8 µM) | 16 (≈ 45.8 µM) | Cc1ccc(S(=O)(=O)N2C(=O)CSC2c2cccc(O)c2)cc1 (stereo not drawn) [5l, 2-(3-Hydroxyphenyl)-3-[(4-methylphenyl)sulfonyl]-1,3-thiazolidin-4-one] | 10 ± 0.5 | 16 ± 1.5 | 10 ± 0.3 | 17.8 ± 1.1 | 08 ± 0.5 | 14 ± 1.5 | 12 ± 2.3 | 14 ± 1.2 | 12 ± 1.6 | 17 ± 0.5 | 14 ± 0.4 | 12 ± 1.4 | MIC [21]: 64 µg/mL (≈ 183 µM) |
| 128 (≈ 368 µM) | 128 (≈ 368 µM) | 64 (≈ 184 µM) | 128 (≈ 368 µM) | 64 (≈ 184 µM) | 64 (≈ 184 µM) | 64 (≈ 184 µM) | 128 (≈ 368 µM) | Cc1ccc(S(=O)(=O)N2C(=O)CSC2c2ccccc2C)cc1 (stereo not drawn) [5r, 2-(2-Methylphenyl)-3-[(4-methylphenyl)sulfonyl]-1,3-thiazolidin-4-one] | 08 ± 0.8 | 16 ± 1.9 | 08 ± 0.6 | 15 ± 0.69 | 08 ± 0.4 | 9.8 ± 0.9 | 9.6 ± 0.9 | 14 ± 1.1 | 10 ± 0.7 | 10 ± 0.6 | 08 ± 0.3 | 11 ± 0.7 | MIC [21]: 64 µg/mL (≈ 184 µM) |
| – | – | 4 (≈ 11.4 µM) | 4 (≈ 11.4 µM) | – | 2 (≈ 5.72 µM) | 1 (≈ 2.86 µM) | 8 (≈ 22.9 µM) | CC1(C)S[C@@H]2[C@H](NC(=O)[C@H](N)c3ccccc3)C(=O)N2[C@H]1C(=O)O [AA, Ampicillin, reference compound] | 17 | 17 | 18 | 18 | 19 | – | – | 21 | 20 | – | 17 | – | – |
| 2 (≈ 5.8 µM) | 1 (≈ 2.9 µM) | – | – | 4 (≈ 11.6 µM) | – | – | – | Clc1ccccc1C(c1ccccc1)(c1ccccc1)n1ccnc1 [CL, Clotrimazole, reference compound] | – | – | – | – | – | 23 | 22 | – | – | 24 | – | 19 | MIC [21]: 16 µg/mL (≈ 46.4 µM) |

Reference: publication PMC8268672 (Bioorganic Chemistry, 2021)
